Assay outcomes as filed in PubChem.
The list is not random: actives were taken first. Their share in the collection is about 1.9%.
Rtt109 HAT inh = blocks Candida albicans Rtt109/Vps75 acetyltransferase activity; purified Rtt109/Vps75, ThioGlo CoA-SH fluorescence, 4 h; AID 540336; inhibition, % at 34.9 µM; 330,000 compounds, 0.16% hits;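 active means inhibition of at least 50% in every replicate; inconclusive means best replicate reaches 50% inhibition but some replicates fall short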
Target sequence (Q5AAJ8 whole entry, looked up): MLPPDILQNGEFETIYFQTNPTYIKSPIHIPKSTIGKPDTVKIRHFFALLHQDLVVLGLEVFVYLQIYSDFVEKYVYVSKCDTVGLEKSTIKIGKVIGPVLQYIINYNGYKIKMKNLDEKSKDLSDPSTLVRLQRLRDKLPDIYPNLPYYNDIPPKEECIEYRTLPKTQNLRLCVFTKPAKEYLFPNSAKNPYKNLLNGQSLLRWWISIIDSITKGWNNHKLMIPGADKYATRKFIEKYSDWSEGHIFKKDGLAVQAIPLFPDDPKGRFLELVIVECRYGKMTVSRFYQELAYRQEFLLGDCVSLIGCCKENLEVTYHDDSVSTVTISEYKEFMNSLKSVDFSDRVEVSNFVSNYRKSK
HIV Env fusion = blocks HIV Env-driven cell-cell fusion; HeLa-JRFL Env/CEM21 cell fusion, luciferase; inhibition, % at 12.3 µM; 360,000 compounds, 1.1% hits; AID 651610;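 active means mean replicate inhibition score of at least 50 and every replicate individually at or above 50; inconclusive means only one of the two criteria met; inactive means mean below 50 and not all replicates reaching 50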;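 further: 0% = plate neutral controls and 100% = maraviroc near 300 nM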
SR-BI HDL uptake = mouse SR-BI HDL lipid transfer inhibition. Q61009. ldlA[mSR-BI] CHO cells, DiI-HDL uptake fluorescence, 3 h. inhibition, % at 12.5 µM. 320,000 compounds, 0.96% hits. AID 488896;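 active means mean replicate inhibition of at least 70% and a set share of replicates each scoring 70 or more; inconclusive means meets just one of the two criteria; inactive means fails both criteria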;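 further: 0% = median of neutral control wells and 100% = median of positive control wells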
Glyco luc inh = blocks N-linked glycosylation in D54 reporter cells; D54 ERlucT glycosylation luciferase reporter, 24 h; percent of 100 nM tunicamycin response; reporter increase, % at 12.5 µM; 360,000 compounds, 0.23% hits; AID 588692;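 active means mean luciferase reporter signal, scaled so untreated is 0 and the glycosylation-blocking control 100, at or above a set limit in every replicate; inconclusive means mean reaches the limit but not every replicate does; inactive means mean below the limit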;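 further: luciferase carries N-glycosylation sites so blocking glycosylation raises the light; 0% = median of neutral control wells and 100% = median of 100 nM tunicamycin wells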
PglD DTNB = inhibitors of Campylobacter jejuni PglD acetyltransferase. purified PglD enzyme, DTNB colorimetric CoA detection. 360,000 compounds, 0.098% hits. inhibition, % at 12.5 µM. AID 602405; in the data active means inhibition above about 16%, passing the limit was not always enough; inconclusive means no clear call, values can overlap the other calls
SR-BI DiI-HDL act = SR-BI HDL lipid transfer activation. CHO ldlA[mSR-BI] cells, DiI-HDL uptake fluorescence, 3 h; 100 = double the neutral-control signal. activation, % at 12.5 µM. 320,000 compounds, 0.096% hits. AID 504775;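 active means mean replicate activation of at least 60% and every replicate at or above 60%; inconclusive means mean or all-replicate condition met, but not both; inactive means mean below 60% and not all replicates reaching 60%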;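 further: 0% = median plate neutral-control signal and 100% = twice that signal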
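Assay system: CHO ldlA[mSR-BI] cells, LDL receptor-null, SR-BI overexpressing; medium: Ham's F12 with 0.5% BSA, HEPES 25 mM, pH 7.4; also added: DiI-HDL 10 µg/mL; timing: 3 h uptake period with compound, 37 °C; signal: DiI fluorescence, bottom read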
Numbers without * were called inactive; [ ] = remark or other dose.

For C[C@H](CO)N1C[C@H](C)[C@@H](CN(C)S(=O)(=O)c2cccs2)Oc2ccc(NC(=O)Cc3ccccc3)cc2CC1=O the results were HIV Env fusion 45.6[16.7 µM] and PglD DTNB 2.1.
Screening COc1ccc([N+](=O)[O-])cc1NC(=O)Nc1ccc(OC)c(OC)c1 returned Rtt109 HAT inh 6.1, HIV Env fusion 19.3, SR-BI HDL uptake 76.0*, Glyco luc inh 0.5, PglD DTNB -3.2 and SR-BI DiI-HDL act -76.0.
CC(C)CC#Cc1ccc2c(c1)O[C@@H](CN(C)Cc1ccncc1)[C@@H](C)CN([C@@H](C)CO)S2(=O)=O was read as HIV Env fusion 15.8[16.7 µM] and PglD DTNB -0.9.
COc1ccc(-c2nnc(SCc3nnc(-c4ccc(Cl)cc4)o3)n2-c2ccccc2)cc1 was read as Rtt109 HAT inh 4.9, HIV Env fusion 65.1*, SR-BI HDL uptake 37.1, Glyco luc inh -0.8, PglD DTNB -2.0 and SR-BI DiI-HDL act -37.1.
O=C(O)c1cccnc1SC1CC(=O)N(CCc2ccccc2)C1=O (centres undefined) was read as Rtt109 HAT inh -5.8, SR-BI HDL uptake -21.1, Glyco luc inh 1.0, PglD DTNB 4.2 and SR-BI DiI-HDL act 21.1.
CN1C(=O)c2cc(NC(=O)Cc3ccccc3)ccc2OC[C@H]2O[C@@H](CC(=O)NCc3ccc(Cl)cc3)CC[C@H]21 was read as HIV Env fusion 10.0[16.7 µM] and PglD DTNB 4.2.
Screening CC(=O)c1c(C)[nH]c(C(=O)Nc2cc(C)cc(C)c2)c1C returned Rtt109 HAT inh 4.2, SR-BI HDL uptake 82.6*, Glyco luc inh 6.1 and SR-BI DiI-HDL act -82.6.
`CCCN(C)C[C@@H]1Oc2ncc(C#CC3CC3)cc2C(=O)N([C@@H](C)CO)C[C@@H]1C` gave HIV Env fusion 16.3[16.7 µM].
For Cc1ccc(S(=O)(=O)N[C@@H]2CC[C@@H](CC(=O)NCc3ccccc3F)O[C@H]2CO)cc1 the results were HIV Env fusion -1.1[16.7 µM] and PglD DTNB -2.3.
For Cc1cccc(C)c1NC(=O)COC(=O)c1ccccc1Nc1ccccc1 the results were Rtt109 HAT inh 2.9, HIV Env fusion 8.4, SR-BI HDL uptake 82.1*, Glyco luc inh -4.1, PglD DTNB -4.7 and SR-BI DiI-HDL act -82.1.
`Cc1c(C(=O)OC2CCCC2)[nH]c2c1C(=O)CC(c1ccco1)C2` (centres undefined) gave Rtt109 HAT inh -1.2, HIV Env fusion -411.4, SR-BI HDL uptake 47.1, Glyco luc inh 4.6, PglD DTNB 0.6 and SR-BI DiI-HDL act -47.1.
COc1ccc(O)c(/C=N/NC(=O)c2cccc(N3CCCC3=O)c2)c1 was read as Rtt109 HAT inh -3.5, HIV Env fusion 27.3, SR-BI HDL uptake 88.6*, Glyco luc inh -5.0, PglD DTNB -3.0 and SR-BI DiI-HDL act -88.6.
`Cc1ccc(S(=O)(=O)N(C)C[C@@H]2Oc3c(NC(=O)NC4CCCCC4)cccc3C(=O)N([C@H](C)CO)C[C@H]2C)cc1` gave HIV Env fusion 1.6[16.7 µM] and PglD DTNB 1.1.
Screening Cc1nc(N2CCCCC2)sc1C(=O)c1ccc(SCCO)c([N+](=O)[O-])c1 returned Rtt109 HAT inh 8.2, HIV Env fusion -23.9, SR-BI HDL uptake 77.5*, Glyco luc inh -5.3 and SR-BI DiI-HDL act -77.5.
For CCCN(CCC)C(=O)CSc1nc2ccccc2c(=O)n1CC1COc2ccccc2O1 (centres undefined) the results were Rtt109 HAT inh 4.7, HIV Env fusion 25.6, SR-BI HDL uptake 3.8, Glyco luc inh -4.1, PglD DTNB -1.9 and SR-BI DiI-HDL act -3.8.
C[C@@H]1CN([C@@H](C)CO)C(=O)c2cc(C#Cc3ccccn3)cnc2O[C@@H]1CN(C)C(=O)c1ccccn1 was read as HIV Env fusion -2.0[16.7 µM] and PglD DTNB -4.0.
Screening Cc1ccc(C(=O)Nc2cc(Cl)ccc2N2CCCCC2)s1 returned Rtt109 HAT inh -6.5, SR-BI HDL uptake 77.2*, Glyco luc inh -1.1 and SR-BI DiI-HDL act -77.2.
For Cc1cc(NC(=O)CSCC(=O)Nc2cc(C(F)(F)F)ccc2N2CCCCC2)no1 the results were Rtt109 HAT inh 3.7, SR-BI HDL uptake 24.2, Glyco luc inh 0.0, PglD DTNB -0.9 and SR-BI DiI-HDL act -24.2.
For c1ccc(CNc2ncnc3c2cnn3-c2ccccc2)cc1 the results were Rtt109 HAT inh 31.6, HIV Env fusion -10.1, SR-BI HDL uptake 12.5, Glyco luc inh 25.7*, PglD DTNB 0.3 and SR-BI DiI-HDL act -12.5.
`Cc1noc(C)c1NC(=O)N(C)C[C@H]1Oc2ccc(NC(=O)Cc3ccccc3)cc2CC(=O)N([C@@H](C)CO)C[C@H]1C` gave HIV Env fusion 6.1[16.7 µM] and PglD DTNB -1.5.
`CN(C[C@H](Cc1ccccc1)N(C[C@H](Cc1ccccc1)N(CCc1cc(C(F)(F)F)cc(C(F)(F)F)c1)N=O)N=O)N=O` gave Rtt109 HAT inh -1.9, HIV Env fusion 56.1*, SR-BI HDL uptake -14.9, Glyco luc inh -12.0, PglD DTNB -5.6 and SR-BI DiI-HDL act 14.9.
`CC1C(=O)N(Cc2cn(CCC3OCCCO3)nn2)CCS(=O)(=O)N1Cc1ccc(-c2ccc(Cl)c(Cl)c2)cc1` (centres undefined) gave HIV Env fusion 64.1*, Glyco luc inh -2.3 and PglD DTNB -0.1.
Screening COc1ccc(NC(=O)N(C)C[C@H]2Oc3c(NS(=O)(=O)c4ccc(C)cc4)cccc3C(=O)N([C@H](C)CO)C[C@@H]2C)cc1 returned HIV Env fusion -15.5[16.7 µM] and PglD DTNB -2.9.
`Cc1ccccc1CN(c1ccc(C(=O)Nc2ccccc2C(=O)NCc2ccco2)cc1)S(C)(=O)=O` gave Rtt109 HAT inh 4.1, HIV Env fusion 61.4*, SR-BI HDL uptake 68.8, Glyco luc inh -7.4, PglD DTNB -6.5 and SR-BI DiI-HDL act -68.8.
For Cc1ccc(S(=O)(=O)Nc2ccc3c(c2)C(=O)N([C@@H](C)CO)C[C@@H](C)[C@@H](CN(C)CC2CCCCC2)OCCCC[C@H](C)O3)cc1 the results were HIV Env fusion -20.8[16.7 µM] and PglD DTNB -2.0.
Screening O=C(NCC1CC1)[C@@H]1[C@@H](CO)[C@@H]2Cn3c(ccc(-c4cccnc4)c3=O)[C@H]1N2C(=O)C1CCCCC1 returned PglD DTNB 0.2.
Screening COc1ccccc1NC(=O)N[C@@H]1CC[C@H](CCn2cc(-c3cccnc3)nn2)O[C@H]1CO returned HIV Env fusion 8.2[16.7 µM] and PglD DTNB 4.2.
For CCC(C)C(=O)OC1CCC=C2C=CC(C)C(CCC3CC(O)CC(=O)O3)C21 (centres undefined) the results were Rtt109 HAT inh -3.3, HIV Env fusion 49.7, SR-BI HDL uptake -26.9, Glyco luc inh 41.2* and SR-BI DiI-HDL act 26.9.
For Cc1nnc(SCC(=O)NC23CC4CC(CC(C4)C2)C3)s1 the results were Rtt109 HAT inh 4.6, HIV Env fusion -2.8, SR-BI HDL uptake -1.0, Glyco luc inh 0.9, PglD DTNB -1.6 and SR-BI DiI-HDL act 1.0.
COCCOC(=O)C(C#N)c1nc2ccccc2nc1N1CCN(Cc2ccccc2)CC1 (centres undefined) was read as Rtt109 HAT inh -3.5, SR-BI HDL uptake 37.9, Glyco luc inh -0.2, PglD DTNB -4.9 and SR-BI DiI-HDL act -37.9.
